High-throughput results as filed in PubChem BioAssay.
Most compounds without a hit are left out; they make up all but 2% or so of the library.
CHRM5 PAM – human M5 muscarinic receptor positive allosteric modulators, primary screen, CHO-K1 cells, Fluo-8 calcium fluorescence; Muscarinic acetylcholine receptor M5 (Homo sapiens), P08912; CHO-K1 hM5, ACh EC20 PAM; 0% = ACh EC20, 100% = ACh EC100; activation, % at 3 µM; 360,000 tested, 0.3% active;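 active = activation above the run cutoff, the mean activation of all test compounds plus 3 SD, cut at about 18% in these data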
Target sequence (P08912 whole entry, looked up): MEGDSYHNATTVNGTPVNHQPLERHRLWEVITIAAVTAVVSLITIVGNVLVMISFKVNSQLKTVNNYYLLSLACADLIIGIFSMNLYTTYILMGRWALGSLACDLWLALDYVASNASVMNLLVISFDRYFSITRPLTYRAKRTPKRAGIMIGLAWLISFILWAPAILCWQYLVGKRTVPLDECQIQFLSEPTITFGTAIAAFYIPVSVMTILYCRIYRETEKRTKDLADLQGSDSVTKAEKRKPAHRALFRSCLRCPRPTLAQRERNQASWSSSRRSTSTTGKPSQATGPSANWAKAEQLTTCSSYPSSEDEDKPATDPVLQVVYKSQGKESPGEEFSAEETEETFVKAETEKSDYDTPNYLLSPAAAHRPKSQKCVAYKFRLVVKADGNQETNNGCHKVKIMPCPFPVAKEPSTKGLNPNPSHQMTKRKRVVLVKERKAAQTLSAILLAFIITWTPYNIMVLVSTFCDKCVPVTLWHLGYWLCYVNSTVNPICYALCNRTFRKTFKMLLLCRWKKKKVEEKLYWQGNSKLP
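System: CHO-K1 cell line with stable human muscarinic M5 receptor expression | Also added: EC20 acetylcholine as agonist stimulus | Compound: One concentration, 3 µM final (nominal) | Timing: Fluo-8 loading 80 min at 37 °C plus 30 min room temperature | Measured by: Fluo-8 calcium dye fluorescence, kinetic read | Read-out basis: % activation, ACh-normalized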
CHRM5 antagonist – human M5 muscarinic receptor antagonists, primary screen, CHO cells, Fluo-8 calcium fluorescence | Muscarinic acetylcholine receptor M5 (Homo sapiens), P08912 | CHO-hM5 cells, ACh EC80 | inhibition, % at 3 µM | 360,000 tested, 0.59% active | AID 624040, 2012;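 active = inhibition above a per-plate cutoff, the mean of that plate's test compounds plus 3 SD, cut at about 27% in these data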
M1 ag – human M1 muscarinic receptor agonists, primary screen, Fluo-8 calcium fluorescence, CHO-K1 cells, HTS | 360,000 tested, 0.33% active | activation, % at 3 µM | CHO-K1 hM1, agonist mode; 0% DMSO, 100% acetylcholine EC100 | Muscarinic acetylcholine receptor M1 (Homo sapiens), P11229;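 active = activation above the run's mean compound activation plus 3 SD, cut at about 16% in these data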;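 also: peak over basal fluorescence ratio within a 140 s kinetic read after compound addition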
CHRM1 PAM – human M1 muscarinic receptor positive allosteric modulators, primary screen, CHO-K1 cells, Fluo-8 calcium fluorescence, 1536-well | 360,000 tested, 0.088% active | activation, % at 3 µM | CHO-K1 hM1, ACh EC20; 0% = ACh EC20, 100% = maximal ACh | AID 588819, 2011; in the data active = activation above about 19%, passing the limit was not always enough
M5 ag – human M5 muscarinic receptor agonists, primary screen, CHO-K1 cells, Fluo-8 calcium fluorescence | CHO-K1 hM5 cells; 0% DMSO wells, 100% maximal acetylcholine response | activation, % at 3 µM | 360,000 tested, 0.19% active | AID 624037, 2012;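 active = activation above the run's mean over test compounds plus 3 SD, cut at about 23% in these data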;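 also: signal is peak over basal fluorescence ratio across the kinetic read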
CHRM1 antagonist – human M1 muscarinic receptor antagonists, primary screen, CHO-K1 cells, Fluo-8 calcium fluorescence, 1536-well. Muscarinic acetylcholine receptor M1 (Homo sapiens), P11229. CHO-K1 hM1, ACh EC80 antagonist. inhibition, % at 3 µM. 360,000 tested, 1.3% active;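 active = percent inhibition above its own plate's cutoff, namely the mean of that plate's compound wells plus 3 SD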;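 also: peak over basal fluorescence ratio during 140 s after agonist addition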
A number is an active result.

Screening CN1CCN(Cc2cccc(Oc3ccc(Cl)cc3)c2)CC1 returned CHRM5 PAM inactive, CHRM5 antagonist 35, M1 ag inactive, CHRM1 PAM inactive, M5 ag inactive and CHRM1 antagonist inactive.
Screening CC(=O)c1c(N2CCCCC2)nc(=S)n(-c2ccccc2)c1C returned CHRM5 PAM inactive, CHRM5 antagonist inactive, M1 ag inactive, CHRM1 PAM inactive, M5 ag inactive and CHRM1 antagonist inactive.
For CC(=O)c1cccc(NC(=O)N2CCCCCC2)c1 the results were CHRM5 PAM inactive, CHRM5 antagonist inactive, M1 ag inactive, CHRM1 PAM inactive, M5 ag inactive and CHRM1 antagonist inactive.
`CCN1CCN(C(C(=O)NC2CCCCC2)c2ccnc3ccccc23)CC1` (stereo not given) gave CHRM5 PAM inactive, CHRM5 antagonist inactive, M1 ag inactive, CHRM1 PAM inactive, M5 ag inactive and CHRM1 antagonist inactive.
CCCCCCN1C[C@@H](O)[C@H](n2cc(COC(=O)c3ccccc3)nn2)C[C@@H]1c1ccc(OC)cc1 was read as CHRM5 PAM inactive, CHRM5 antagonist inactive, M1 ag inactive, CHRM1 PAM inactive, M5 ag inactive and CHRM1 antagonist inactive.
NS(=O)(=O)c1ccc(CCNS(=O)(=O)c2ccc(Cl)cc2)cc1 was read as CHRM5 PAM inactive, CHRM5 antagonist inactive, M1 ag inactive, CHRM1 PAM inactive, M5 ag inactive and CHRM1 antagonist 101.
For COc1ccc(C(O)c2nc(-c3ccoc3)cs2)cc1 (stereo not given) the results were CHRM5 PAM inactive, CHRM5 antagonist inactive, M1 ag inactive, CHRM1 PAM inactive, M5 ag inactive and CHRM1 antagonist inactive.
For COc1ccc(OC)c(Nc2nc(NCCCN(C)C)nc(N)c2[N+](=O)[O-])c1 the results were CHRM5 PAM inactive, CHRM5 antagonist inactive, M1 ag inactive, CHRM1 PAM inactive, M5 ag inactive and CHRM1 antagonist inactive.
Cc1cc(C)c2oc(C(=O)N3CCN(C)CC3)cc(=O)c2c1 was read as CHRM5 PAM inactive, CHRM5 antagonist inactive, M1 ag inactive, CHRM1 PAM 32.2, M5 ag inactive and CHRM1 antagonist inactive.
For CCc1nc2ccc(C(=O)N3CCCC(C(N)=O)C3)cn2c1N(CCC(C)C)CCN(C)C (stereo not given) the results were CHRM5 PAM inactive, CHRM5 antagonist inactive, M1 ag inactive, CHRM1 PAM inactive, M5 ag inactive and CHRM1 antagonist inactive.
Cc1ccc(SCC(=O)N2CCCC2)cc1 was read as CHRM5 PAM 19, CHRM5 antagonist inactive, M1 ag inactive, CHRM1 PAM inactive, M5 ag inactive and CHRM1 antagonist inactive.
COCc1cc([C@@H]2C[C@H]3CN(c4ccccc4)C(=O)[C@]34CCCN24)ccc1OC was read as CHRM5 PAM inactive, CHRM5 antagonist inactive, M1 ag inactive, CHRM1 PAM inactive, M5 ag inactive and CHRM1 antagonist 57.4.
Cc1nc2cc(NC(=O)Nc3cccc4ccccc34)ccc2n1C was read as CHRM5 PAM inactive, CHRM5 antagonist inactive, M1 ag inactive, CHRM1 PAM inactive, M5 ag inactive and CHRM1 antagonist inactive.
For Cc1cccc(NC(=O)CNC(=O)[C@H]2O[C@@H](n3ccc(N)nc3=O)[C@H](O)[C@@H]2O)c1C the results were CHRM5 PAM inactive, CHRM5 antagonist inactive, M1 ag inactive, CHRM1 PAM inactive, M5 ag inactive and CHRM1 antagonist inactive.
CCCCn1c(N)c(N(CC)C(=O)c2ccc(Cl)c(Cl)c2)c(=O)[nH]c1=O was read as CHRM5 PAM inactive, CHRM5 antagonist 28.0, M1 ag inactive, CHRM1 PAM inactive, M5 ag inactive and CHRM1 antagonist inactive.
Screening CCc1nc2ccc(C(=O)NCCC(C)C)cn2c1N(CC)CCOC returned CHRM5 PAM inactive, CHRM5 antagonist inactive, M1 ag inactive, CHRM1 PAM inactive, M5 ag inactive and CHRM1 antagonist inactive.
Cc1cccc(Nc2nc(N)nc(CN3CCN(Cc4ccc5c(c4)OCO5)CC3)n2)c1 was read as CHRM5 PAM inactive, CHRM5 antagonist inactive, M1 ag inactive, CHRM1 PAM inactive, M5 ag inactive and CHRM1 antagonist 21.4.
Screening CCCCn1c(NCCN(C)C)nc2c1c(=O)[nH]c(=O)n2C returned CHRM5 PAM 22.1, CHRM5 antagonist inactive, M1 ag inactive, CHRM1 PAM inactive, M5 ag inactive and CHRM1 antagonist inactive.
For CCOC(=O)C1CCCN(C2CC(=O)N(c3ccc(N4C(=O)CC(N5CCCC(C(=O)OCC)C5)C4=O)cc3)C2=O)C1 (stereo not given) the results were CHRM5 PAM inactive, CHRM5 antagonist inactive, M1 ag 39, CHRM1 PAM inactive, M5 ag inactive and CHRM1 antagonist inactive.
CCOc1ccc(Cl)cc1-c1cc(C(=O)Nc2ccc(C(C)C)cc2)[nH]n1 was read as CHRM5 PAM inactive, CHRM5 antagonist inactive, M1 ag inactive, CHRM1 PAM inactive, M5 ag inactive and CHRM1 antagonist inactive.
Screening Cc1ccc2[nH]c(=O)c(CN(Cc3ccco3)S(=O)(=O)c3c(C)ccc4nsnc34)cc2c1 returned CHRM5 PAM inactive, CHRM5 antagonist inactive, M1 ag inactive, CHRM1 PAM inactive, M5 ag inactive and CHRM1 antagonist inactive.
COc1cc(C(=O)C(=O)N2CCN(c3ccccc3)CC2)cc(OC)c1OC was read as CHRM5 PAM inactive, CHRM5 antagonist inactive and M5 ag inactive.
`COc1c(O)cc2c(c1O)[C@@H]1OC(CO)C(O)C(O)[C@H]1OC2=O` (stereo not given in full) gave CHRM5 PAM inactive, CHRM5 antagonist inactive, M1 ag inactive, CHRM1 PAM inactive, M5 ag inactive and CHRM1 antagonist inactive.
For Nn1c(=O)c2ccccc2n2c(SCc3ccccc3)nnc12 the results were CHRM5 PAM 38, CHRM5 antagonist 29, M1 ag inactive, CHRM1 PAM inactive, M5 ag inactive and CHRM1 antagonist inactive.
`CC(C)c1ccc(NC(=O)C2(C)Cc3c(-c4ccc5c(c4)OCO5)ccnc3O2)cc1` (stereo not given) gave CHRM5 PAM inactive, CHRM5 antagonist inactive, M1 ag inactive, CHRM1 PAM inactive, M5 ag inactive and CHRM1 antagonist inactive.
Screening CCCCCCCCN1C(=O)[C@H](CC(=O)NCc2cccc(C(F)(F)F)c2)C[C@@]2(C(=O)OCC)CCC=C12 returned CHRM5 PAM inactive, CHRM5 antagonist inactive and M5 ag inactive.
CCN(CC(=O)Nc1ccc(NC(C)=O)cc1)C(=O)c1ccc(N(C)S(=O)(=O)c2ccc(C)cc2)cc1 was read as CHRM5 PAM inactive, CHRM5 antagonist inactive, M1 ag inactive, CHRM1 PAM inactive, M5 ag inactive and CHRM1 antagonist inactive.
